Results: publication PMC4207554 (Drug Design, Development and Therapy, 2014)

Legend:
[1] = system: H22 mouse hepatoma cells; assay: H22 hepatoma xenograft model; format: in vivo, Kun Ming (KM) mice
Method in brief: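 Kun Ming mice (eight/group) received 2×10^5 H22 hepatoma cells sc in the right armpit. Test compound (5, 15, 45 mg/kg) or adriamycin (2 mg/kg) in HS-15/N,N-dimethylformamide (1:1 v/v) was injected ip. Mice were weighed twice weekly and killed by cervical dislocation, and tumors were weighed. Inhibition (%) = (mean control tumor weight − mean treated)/mean control × 100.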

[2] = system: BEL-7402 human hepatoma cells; assay: BEL-7402 human hepatoma xenograft model; format: in vivo, nude mice
[3] = system: bone marrow polychromatic erythrocytes; conditions: 15 mg/kg, similar experiment conditions; cited from earlier work
[4] = cited from earlier work

inhibition of body weight of mice ([1]; H22 xenografts): 25.1%
inhibition of body weight of mice ([2]; BEL7402 xenografts): 33.3%
SMILES: COc1cccc2c1C(=O)c1c(O)c3c(c(O)c1C2=O)C[C@@](O)(C(=O)CO)C[C@@H]3O[C@H]1C[C@H](N)[C@H](O)[C@H](C)O1 [ADM, adriamycin]
inhibitory rate of cancer growth ([1]; 2 mg/kg ip): 51.9%
influence on body weights of mice ([1]; H22-bearing mice): much more loss of body weight
inhibitory rate ([2]; 2 mg/kg ip, BEL-7402 xenografts): 73.5%
changes in body weights versus vehicle group ([2]; BEL-7402 xenografts, 3 weeks): significantly reduced
induction of micronuclei [3]: induce large amounts of micronuclei
bioavailability after oral administration [4]: poor bioavailability
